The source made the active and inactive calls. The rule behind the calls is not given here.
How the values were obtained:
[1] = target: Serine/threonine-protein kinase mTOR (Homo sapiens) (UniProt P42345); assay: Inhibition of mTOR in human MDA-MB-231 cells assessed as eIF2alpha hyperphosphorylation on Ser 51 at 0.1 to 1 uM after 30 mins by Western blotting; assay type: cell-based
Method in brief: (§1)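 0.8 × 10^6 cells per well exposed for 30 min at 37 °C, 5% CO2, in DMEM/F12 with 5% FBS. Cells washed with cold DPBS and lysed in modified RIPA (pH 7.6) with protease and phosphatase inhibitors. 40 µg protein run on 4–20% SDS-PAGE and blotted. Phospho-site-specific primary antibodies at 1:1,000, HRP anti-rabbit IgG, chemiluminescence on film.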

T47D [2] = assay: Reduction in ATP level in human T47D cells at 0.01 to 0.1 uM after 72 hrs by HPLC-UV analysis; assay type: functional, cell-based
Method in brief: (§2)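 5 × 10^5 cells per well seeded in DMEM/F12 with 10% FBS. After 24 h, half the medium replaced with serum-free DMEM/F12 containing compound. After exposure, cells washed in cold DPBS and extracted with cold 0.4 M perchloric acid, then neutralized with K2CO3. ATP quantified by reversed-phase C18 HPLC-UV using 50 mM potassium phosphate pH 6.0/MeOH at 0.7 mL/min.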

[3] = target: Serine/threonine-protein kinase mTOR (Homo sapiens) (UniProt P42345); assay: Inhibition of mTOR in human T47D cells assessed as eIF2alpha hyperphosphorylation on Ser 51 at 0.1 to 1 uM after 30 mins by Western blotting; assay type: cell-based; method in brief: as §1
[4] = target: Serine/threonine-protein kinase mTOR (Homo sapiens) (UniProt P42345); assay: Inhibition of mTORC1-mediated eIF4E phosphorylation on Ser 209 in human T47D cells at 0.1 to 1 uM after 30 mins by Western blotting; assay type: cell-based; method in brief: as §1
MDA-MB-231 [5] = assay: Inhibition of cellular respiration in human MDA-MB-231 cells assessed as rate of oxygen consumption; assay type: functional, cell-based
Method in brief: (§3)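 Whole-cell oxygen consumption measured with a Clarke-type oxygen electrode during a concentration-response series. Cells in serum-free DMEM/F12 medium at 30 °C.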

T47D [6] = assay: Inhibition of cellular respiration in human T47D cells assessed as rate of oxygen consumption at 0.001 to 0.1 uM; assay type: functional, cell-based; method in brief: as §3
T47D [7] = assay: Antiproliferative activity against human T47D cells assessed as cell viability at 0.01 to 0.1 uM after 72 hrs by SRB assay; assay type: functional
Method in brief: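 T47D cells grown in DMEM/F12 with 10% FBS and penicillin/streptomycin, then exposed for 72 h in a parallel 96-well viability study. Cells fixed in the wells with no aspiration or wash, stained by sulforhodamine B, and read by OD. % inhibition = [1 − (OD treated/OD medium control)] × 100.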

[8] = target: Serine/threonine-protein kinase mTOR (Homo sapiens) (UniProt P42345); assay: Inhibition of mTOR in human MDA-MB-231 cells assessed as eEF2 hyperphosphorylation on Ser 56 at 0.1 to 1 uM after 30 mins by Western blotting; assay type: cell-based; method in brief: as §1
T47D [9] = assay: Reduction in ATP level in human T47D cells after 48 hrs by HPLC-UV analysis; assay type: functional, cell-based; method in brief: as §2
[10] = target: Serine/threonine-protein kinase mTOR (Homo sapiens) (UniProt P42345); assay: Inhibition of mTOR in human T47D cells assessed as eEF2 hyperphosphorylation on Ser 56 at 0.1 to 1 uM after 30 mins by Western blotting; assay type: cell-based; method in brief: as §1
[11] = target: Serine/threonine-protein kinase mTOR (Homo sapiens) (UniProt P42345); assay: Inhibition of mTORC1-mediated rpS6 phosphorylation on Ser 235/236 in human T47D cells at 0.1 to 1 uM after 30 mins by Western blotting; assay type: cell-based; method in brief: as §1
MDA-MB-231 [12] = assay: Reduction in ATP level in human MDA-MB-231 cells at 0.01 to 0.1 uM after 48 hrs by HPLC-UV analysis; assay type: functional, cell-based; method in brief: as §2
[13] = target: Serine/threonine-protein kinase mTOR (Homo sapiens) (UniProt P42345); assay: Inhibition of mTOR-mediated 4E-BP1 phosphorylation on Thr 37/46 in human MDA-MB-231 cells at 0.1 to 1 uM after 30 mins by Western blotting; assay type: cell-based; method in brief: as §1
[14] = target: Serine/threonine-protein kinase mTOR (Homo sapiens) (UniProt P42345); assay: Inhibition of mTOR-mediated rpS6 phosphorylation on Ser 235/236 in human MDA-MB-231 cells at 0.1 to 1 uM after 30 mins by Western blotting; assay type: cell-based; method in brief: as §1
[15] = target: Serine/threonine-protein kinase mTOR (Homo sapiens) (UniProt P42345); assay: Inhibition of mTOR-mediated eIF4E phosphorylation on Ser 209 in human MDA-MB-231 cells at 0.1 to 1 uM after 30 mins by Western blotting; assay type: cell-based; method in brief: as §1
T47D [16] = assay: Reduction in ATP level in human T47D cells after 72 hrs by HPLC-UV analysis; assay type: functional, cell-based; method in brief: as §2
[17] = target: Serine/threonine-protein kinase mTOR (Homo sapiens) (UniProt P42345); assay: Inhibition of mTOR-mediated 4E-BP1 phosphorylation on Thr 37/46 in human T47D cells at 0.1 to 1 uM after 30 mins by Western blotting; assay type: cell-based; method in brief: as §1
MDA-MB-231 [18] = assay: Reduction in ATP level in human MDA-MB-231 cells after 72 hrs by HPLC-UV analysis; assay type: functional, cell-based; method in brief: as §2
[19] = target: T1, Hypoxia inducible factors; HIF-1-alpha, HIF-2-alpha (Homo sapiens, UniProt Q16665+Q99814); assay: Inhibition of HIF1-mediated induction of cellular VEGF protein in human T47D cells at 3 uM after 16 hrs by ELISA under normoxic condition; assay type: cell-based
[20] = target: T1, Hypoxia inducible factors; HIF-1-alpha, HIF-2-alpha; assay: Inhibition of HIF1-mediated induction of secreted VEGF protein in hypoxia-stimulated human T47D cells at 3 uM after 16 hrs by ELISA; assay type: cell-based
[21] = target: T1, Hypoxia inducible factors; HIF-1-alpha, HIF-2-alpha; assay: Inhibition of HIF1-mediated induction of cellular VEGF protein in hypoxia-stimulated human T47D cells at 3 uM after 16 hrs by ELISA; assay type: cell-based
[22] = target: T1, Hypoxia inducible factors; HIF-1-alpha, HIF-2-alpha; assay: Inhibition of HIF1-mediated induction of Glut-1 mRNA expression in human T47D cells at 3 uM after 16 hrs by RT-PCR analysis under normoxic condition; assay type: cell-based
T47D [23] = assay: Inhibition of HIF1beta protein accumulation under hypoxic condition in human T47D cells at 3 uM after 4 hrs by Western blot analysis; assay type: functional, cell-based
T47D [24] = assay: Ratio of IC50 for 1, 10-phenanthroline-induced HIF1 activation in human T47D cells to IC50 for hypoxia-induced HIF1 activation in human T47D cells; assay type: cell-based
T47D [25] = assay: Antiproliferative activity against human T47D cells assessed as cell viability by SRB assay; assay type: functional, cell-based
Method in brief: (§4)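 Cells grown in DMEM/F12 with 10% FBS, penicillin and streptomycin; 96-well viability assay, 2-day or 6-day exposure, with medium (5% FBS) and compound renewed after 3 days in the 6-day study. Read by optical density; % inhibition = [1 − (ODtreated/ODcontrol)] × 100 versus medium control.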

T47D [26] = assay: Inhibition of cellular respiration in human T47D cells at 1 uM by oxygen consumption assay; assay type: functional
Method in brief: (§5)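 Oxygen consumption of intact T47D cells measured with a Clark-type electrode, in serum-free DMEM/F12 at 30 °C.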

[27] = target: T1, Hypoxia inducible factors; HIF-1-alpha, HIF-2-alpha; assay: Inhibition of HIF1-mediated induction of VEGF mRNA expression in human T47D cells at 3 uM after 16 hrs by RT-PCR analysis under normoxic condition; assay type: cell-based
T47D [28] = assay: Inhibition of HIF1alpha protein accumulation under hypoxic condition in human T47D cells at 3 uM after 4 hrs by Western blot analysis; assay type: functional, cell-based
[29] = target: T1, Hypoxia inducible factors; HIF-1-alpha, HIF-2-alpha; assay: Inhibition of hypoxia-induced HIF1 activation in human T47D cells after 16 hrs by HRE3-TK-luciferase reporter gene assay; assay type: cell-based
Method in brief: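 T47D cells carrying the pHRE3-TK-Luc reporter, grown in DMEM/F12 with 10% FBS; HIF-1 induced by hypoxia (1% O2). Activity reported as % inhibition of the induced control, calculated as [1 − (treated/control)] × 100.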

[30] = target: T1, Hypoxia inducible factors; HIF-1-alpha, HIF-2-alpha; assay: Inhibition of HIF1-mediated induction of secreted VEGF protein in hypoxia-stimulated human T47D cells at 0.3 uM after 16 hrs by ELISA; assay type: cell-based
MDA-MB-231 [31] = assay: Antiproliferative activity against human MDA-MB-231 cells assessed as cell viability by SRB assay; assay type: functional, cell-based; method in brief: as §4
[32] = target: T1, Hypoxia inducible factors; HIF-1-alpha, HIF-2-alpha; assay: Inhibition of HIF1-mediated induction of VEGF mRNA expression in hypoxia-stimulated human T47D cells at 0.3 to 3 uM after 16 hrs by RT-PCR analysis; assay type: cell-based
[33] = target: T1, Hypoxia inducible factors; HIF-1-alpha, HIF-2-alpha; assay: Inhibition of HIF1-mediated induction of cellular VEGF protein in hypoxia-stimulated human T47D cells at 0.3 uM after 16 hrs by ELISA; assay type: cell-based
[34] = target: T1, Hypoxia inducible factors; HIF-1-alpha, HIF-2-alpha; assay: Inhibition of HIF1-mediated induction of secreted VEGF protein in human T47D cells at 3 uM after 16 hrs by ELISA under normoxic condition; assay type: cell-based
[35] = target: T1, Hypoxia inducible factors; HIF-1-alpha, HIF-2-alpha; assay: Inhibition of HIF1-mediated induction of Glut-1 mRNA expression in hypoxia-stimulated human T47D cells at 0.3 to 3 uM after 16 hrs by RT-PCR analysis; assay type: cell-based
T47D [36] = assay: Inhibition of cellular respiration in human T47D cell at 0.03 to 1 uM by oxygen consumption assay; assay type: functional, cell-based; method in brief: as §5
PC-3 = assay: Antiproliferative activity against human PC3 cells assessed as cell viability by SRB assay; assay type: functional, cell-based; method in brief: as §4
T47D [37] = assay: Inhibition of 1, 10-phenanthroline-induced HIF1beta protein accumulation in human T47D cells at 3 uM after 4 hrs by Western blot analysis; assay type: functional, cell-based
T47D [38] = assay: Inhibition of 1, 10-phenanthroline-induced HIF1alpha protein accumulation in human T47D cells at 3 uM after 4 hrs by Western blot analysis; assay type: functional, cell-based
[39] = target: T1, Hypoxia inducible factors; HIF-1-alpha, HIF-2-alpha; assay: Inhibition of 1, 10-phenanthroline-induced HIF1 activation in human T47D cells after 16 hrs by HRE3-TK-luciferase reporter gene assay; assay type: cell-based

## C=C(C)[C@H]1Cc2c(ccc3c2O[C@@H]2COc4cc(OC)c(OC)cc4[C@@H]2C3=O)O1 [ROTENONE]
[1]
  Activity: Active
T47D [2]
  Activity: Active
[3]
  inhibition: Active
[4]
  inhibition: inactive
MDA-MB-231 [5]
  inhibition: Dose-dependent effect
T47D [6]
  inhibition: Active
T47D [7]
  Activity: 50%
[8]
  Activity: Active
T47D [9]
  Activity: Active
[10]
  Activity: Active
[11]
  inhibition: inactive
MDA-MB-231 [12]
  Activity: Active
[13]
  inhibition: inactive
[14]
  inhibition: inactive
[15]
  inhibition: inactive
T47D [16]
  Activity: Dose-dependent effect
[17]
  inhibition: inactive
MDA-MB-231 [18]
  Activity: Dose-dependent effect

## CC(C)=CC(=O)O[C@@H]1CC[C@]2(C)[C@H]3CC[C@]45C[C@]4(CC[C@@H]5[C@@H]4C[C@H]([C@@H]5OC5(C)C)OC4O)[C@]3(C)[C@H](O)C[C@H]2C1(C)C (stereo not given in full) [SKIMMIAREPIN C]
[19]
  inhibition: inactive
[20]
  inhibition: Active
[21]
  inhibition: Active
[22]
  inhibition: inactive
T47D [23]
  inhibition: inactive
T47D [24]
  Ratio IC50: 80
T47D [25]
  Activity: Active
T47D [26]
  inhibition at 1 µM: 75%
[27]
  inhibition: inactive
T47D [28]
  inhibition: Active
[29]
  IC50: 0.068 µM
[30]
  inhibition: Active
MDA-MB-231 [31]
  Activity: inactive
[32]
  inhibition: Active
[33]
  inhibition: Active
[34]
  inhibition: inactive
[35]
  inhibition: Active
T47D [36]
  inhibition: Dose-dependent effect
PC-3
  Activity: Active
T47D [37]
  inhibition: inactive
T47D [38]
  inhibition: inactive
[39]
  IC50: 5.6 µM

Source: ChEMBL document CHEMBL1909531, “Mitochondrial respiration inhibitors suppress protein translation and hypoxic signaling via the hyperphosphorylation and inactivation of translation initiation factor eIF2α and elongation factor eEF2” (J Nat Prod, 2011)
